Source: ChEMBL document CHEMBL5058577, “EUbOPEN Chemogenomics Library 2 (Multiplex)” (2022)

Tested on: U2OS
Assay: Multiplex assay against U2OS
Format: toxicity, cell-based
Conditions: human
How it was run: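 Values for tubulin, mitochondrial-mass and membrane-permeability phenotypes are per cents of cells with healthy nuclei. These cells were identified by CellPathfinder machine-learning gating of live cells that had been stained at seeding with Hoechst33342, BioTracker Green Microtubule Cytoskeleton Dye, MitoTracker Red and Annexin V Alexa Fluor 680 and imaged on a CQ1 microscope at 37°C and 5% CO2 after compound addition. The gating first set Hoechst high-intensity objects apart from normal cells, then split normal cells into healthy, pyknosed or fragmented nuclei, and pyknosed cells into mitotic or apoptotic.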

[1] = 12 h, 1 µM, compound concentration 1 uM, replicate 1
[2] = 12 h, 1 µM, compound concentration 1 uM, replicate 2
[3] = 12 h, 10 µM, compound concentration 10 uM, replicate 1
[4] = 12 h, 10 µM, compound concentration 10 uM, replicate 2
[5] = 24 h, 1 µM, compound concentration 1 uM, replicate 1
[6] = 24 h, 1 µM, compound concentration 1 uM, replicate 2
[7] = 24 h, 10 µM, compound concentration 10 uM, replicate 1
[8] = 24 h, 10 µM, compound concentration 10 uM, replicate 2
[9] = 48 h, 1 µM, compound concentration 1 uM, replicate 1
[10] = 48 h, 1 µM, compound concentration 1 uM, replicate 2
[11] = 48 h, 10 µM, compound concentration 10 uM, replicate 1
[12] = 48 h, 10 µM, compound concentration 10 uM, replicate 2

Br.CS(=O)(=O)Nc1c(O)ccc2c1CCCC2C1=NCCN1 (centres undefined)
Population Apoptotic (%) [1]: 63%
Population Fragmented Nuclei (%) [1]: 20%
Population Healthy Nuclei (%) [1]: 75%
Population Hoechst High Intensity Objects (%) [1]: 2%
Population Membrane Permeable-Phenotype (%) [1]: 3%
Population Mitochondria Different-Phenotype (%) [1]: 2%
Population Mitotic Cells (%) [1]: 36%
Population Normal (%) [1]: 97%
Population Pyknosed Nuclei (%) [1]: 3%
Population Tubulin-Different-Phenotype (%) [1]: 2%
Total Cell Count [1]: 288
Population Apoptotic (%) [2]: 80%
Population Fragmented Nuclei (%) [2]: 13%
Population Healthy Nuclei (%) [2]: 82%
Population Hoechst High Intensity Objects (%) [2]: 0%
Population Membrane Permeable-Phenotype (%) [2]: 5%
Population Mitochondria Different-Phenotype (%) [2]: 1%
Population Mitotic Cells (%) [2]: 20%
Population Normal (%) [2]: 100%
Population Tubulin-Different-Phenotype (%) [2]: 1%
Total Cell Count [2]: 151
Population Apoptotic (%) [3]: 69%
Population Fragmented Nuclei (%) [3]: 36%
Population Healthy Nuclei (%) [3]: 57%
Population Hoechst High Intensity Objects (%) [3]: 1%
Population Membrane Permeable-Phenotype (%) [3]: 8%
Population Mitochondria Different-Phenotype (%) [3]: 0%
Population Mitotic Cells (%) [3]: 30%
Population Normal (%) [3]: 98%
Population Pyknosed Nuclei (%) [3]: 6%
Population Tubulin-Different-Phenotype (%) [3]: 1%
Total Cell Count [3]: 215
Population Apoptotic (%) [4]: 100%
Population Fragmented Nuclei (%) [4]: 22%
Population Healthy Nuclei (%) [4]: 75%
Population Hoechst High Intensity Objects (%) [4]: 0%
Population Membrane Permeable-Phenotype (%) [4]: 6%
Population Mitochondria Different-Phenotype (%) [4]: 6%
Population Mitotic Cells (%) [4]: 0%
Population Normal (%) [4]: 100%
Population Pyknosed Nuclei (%) [4]: 2%
Total Cell Count [4]: 84
Population Apoptotic (%) [5]: 76%
Population Fragmented Nuclei (%) [5]: 18%
Population Healthy Nuclei (%) [5]: 73%
Population Hoechst High Intensity Objects (%) [5]: 2%
Population Membrane Permeable-Phenotype (%) [5]: 3%
Population Mitochondria Different-Phenotype (%) [5]: 2%
Population Mitotic Cells (%) [5]: 23%
Population Normal (%) [5]: 97%
Population Pyknosed Nuclei (%) [5]: 7%
Population Tubulin-Different-Phenotype (%) [5]: 2%
Total Cell Count [5]: 341
Population Apoptotic (%) [6]: 92%
Population Fragmented Nuclei (%) [6]: 14%
Population Healthy Nuclei (%) [6]: 78%
Population Hoechst High Intensity Objects (%) [6]: 1%
Population Membrane Permeable-Phenotype (%) [6]: 7%
Population Mitotic Cells (%) [6]: 7%
Population Normal (%) [6]: 98%
Population Tubulin-Different-Phenotype (%) [6]: 4%
Total Cell Count [6]: 185
Population Apoptotic (%) [7]: 86%
Population Fragmented Nuclei (%) [7]: 31%
Population Healthy Nuclei (%) [7]: 62%
Population Hoechst High Intensity Objects (%) [7]: 2%
Population Membrane Permeable-Phenotype (%) [7]: 5%
Population Mitochondria Different-Phenotype (%) [7]: 1%
Population Mitotic Cells (%) [7]: 13%
Population Normal (%) [7]: 97%
Population Pyknosed Nuclei (%) [7]: 6%
Population Tubulin-Different-Phenotype (%) [7]: 2%
Total Cell Count [7]: 240
Population Apoptotic (%) [8]: 100%
Population Fragmented Nuclei (%) [8]: 16%
Population Healthy Nuclei (%) [8]: 80%
Population Hoechst High Intensity Objects (%) [8]: 0%
Population Membrane Permeable-Phenotype (%) [8]: 3%
Population Mitochondria Different-Phenotype (%) [8]: 4%
Population Mitotic Cells (%) [8]: 0%
Population Normal (%) [8]: 100%
Population Pyknosed Nuclei (%) [8]: 2%
Population Tubulin-Different-Phenotype (%) [8]: 3%
Total Cell Count [8]: 103
Population Apoptotic (%) [9]: 74%
Population Fragmented Nuclei (%) [9]: 14%
Population Healthy Nuclei (%) [9]: 78%
Population Hoechst High Intensity Objects (%) [9]: 1%
Population Membrane Permeable-Phenotype (%) [9]: 2%
Population Mitochondria Different-Phenotype (%) [9]: 2%
Population Mitotic Cells (%) [9]: 25%
Population Normal (%) [9]: 98%
Population Pyknosed Nuclei (%) [9]: 6%
Population Tubulin-Different-Phenotype (%) [9]: 2%
Total Cell Count [9]: 484
Population Apoptotic (%) [10]: 81%
Population Fragmented Nuclei (%) [10]: 13%
Population Healthy Nuclei (%) [10]: 76%
Population Membrane Permeable-Phenotype (%) [10]: 5%
Population Mitotic Cells (%) [10]: 18%
Population Pyknosed Nuclei (%) [10]: 10%
Population Tubulin-Different-Phenotype (%) [10]: 1%
Total Cell Count [10]: 253
Population Apoptotic (%) [11]: 90%
Population Fragmented Nuclei (%) [11]: 23%
Population Healthy Nuclei (%) [11]: 70%
Population Hoechst High Intensity Objects (%) [11]: 1%
Population Membrane Permeable-Phenotype (%) [11]: 5%
Population Mitochondria Different-Phenotype (%) [11]: 1%
Population Mitotic Cells (%) [11]: 10%
Population Normal (%) [11]: 98%
Population Pyknosed Nuclei (%) [11]: 6%
Population Tubulin-Different-Phenotype (%) [11]: 2%
Total Cell Count [11]: 333
Population Apoptotic (%) [12]: 100%
Population Fragmented Nuclei (%) [12]: 17%
Population Healthy Nuclei (%) [12]: 74%
Population Hoechst High Intensity Objects (%) [12]: 0%
Population Membrane Permeable-Phenotype (%) [12]: 3%
Population Mitochondria Different-Phenotype (%) [12]: 6%
Population Mitotic Cells (%) [12]: 0%
Population Normal (%) [12]: 100%
Population Pyknosed Nuclei (%) [12]: 7%
Total Cell Count [12]: 152
